Results reported in article PMC3702173 (Circulation research, 2013).
Entries after “also recorded” stand apart in the source; their conditions may differ.

How the values were obtained:
HUVEC = experiment: Transendothelial transport; assay type: cell-based, human; details: for Effect on transendothelial LL37 transportation: pretreatment of HUVEC with inhibitor or enzyme
[1] = tested on: classical CD14^++CD16^− monocytes; assay type: cell-based, human; details: for Monocyte adhesion to P-selectin/ICAM-1 or P-selectin/VCAM-1: substance coimmobilized, LL37/MCP1 n=8, mLL37 n=3
[2] = tested on: murine monocytes (ICAM-1 or VCAM-1 binding); assay type: cell-based, mouse; details: PMA 50ng/ml, MCP-1 50ng/ml, CRAMP 1µg/ml; ICAM-1-Fc or VCAM-1-Fc; n=5
Summary of the method: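 Mouse peripheral leukocytes exposed to PMA (50ng/ml), MCP-1 (50ng/ml) or CRAMP (1µg/ml) with ICAM-1-Fc or VCAM-1-Fc plus anti-Fc antibody; monocyte subsets gated by CD45, CD11b, CD115 and Gr1 staining; ligand binding read by flow cytometry; n=5.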

[3] = tested on: activated CD11b and VLA4 (β1- and β2-integrins) on monocytes; experiment: Integrin activation; assay type: cell-based, human; details: LL37 1µg/ml; for Integrin activation on non-classical CD14^+CD16^++ monocytes: MCP-1 50ng/ml, Online Figure V
neutrophils = details: ref [24]; cited from earlier work
[4] = tested on: various T-cells, smooth muscle cells, and epithelial cells; details: ref [44], [45]; cited from earlier work
FPR2 = details: ref [6]; cited from earlier work
P2X7 [5] = details: LPS-primed monocytes; via P2X7; ref [41]; cited from earlier work
[6] = tested on: endothelial adhesion molecules on HUVEC; experiment: Expression of endothelial adhesion molecules on HUVEC; assay type: cell-based, human; details: treatment of HUVEC with LL37
P2X7 [7] = experiment: Surface plasmon resonance, receptor proteoliposomes on immobilized LL37; assay type: binding; details: LL37 immobilized on CM4 chip; receptor-containing proteoliposomes; not shown
monocytes = details: ref [40]; cited from earlier work
[8] = tested on: human non-classical CD14^+CD16^++ monocytes; assay type: cell-based; details: LL37 (1µg) deposited 15 min prior to perfusion; TNF-activated HUVEC; n=6
Summary of the method: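 Human non-classical CD14+CD16++ monocytes perfused in a flow chamber over HUVEC monolayers activated with TNF (20ng, 12h); LL37 (1µg) deposited on the monolayer 15 min before perfusion; adherent cells counted; n=6.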

DARC = experiment: Interaction of DARC and LL37; assay type: binding; details: Online Figure IV
classical monocytes = experiment: Classical monocyte accumulation in peritoneum upon stimulation with TNF; assay type: in vivo, mouse; details: CRAMP-deficient mice, local application of CRAMP, unpublished data
[9] = tested on: endothelium (baso-apical transport of CRAMP); assay type: in vivo, mouse; details: n=4
Summary of the method: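 Neutropenic Darc−/− mice (1A8, 50µg/mouse i.p., 8h before stimuli) were injected intrascrotally with TNF (50ng, 4h) plus CRAMP (1µg). Fluorescent beads conjugated with anti-CRAMP antibody were then injected, and immobilised luminal beads were counted by intravital microscopy; n=4.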

non-classical monocytes = details: mouse cremaster muscle in vivo
Summary of the method: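 Cx3cr1egfp/WT mice, either with intact white cell count or made neutropenic with 1A8 (50µg i.p., 12h before), got TNF (50ng, 12h) intrascrotally. Anti-Ly6C (1µg i.v.) separated subsets, with non-classical monocytes GFP+ only. Cremaster adhesion was quantified by intravital microscopy; n=6.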

[10] = tested on: classical monocytes (Ly6C^+); assay type: in vivo, mouse

## CCCCC[C@@H](O)[C@H]1C(=O)O[C@H](C)[C@@H](O)/C=C/C=C/C=C/C=C/C=C(\C)[C@@H](O)C[C@H](O)C[C@H](O)C[C@H](O)C[C@H](O)C[C@H](O)C[C@@H]1O [filipin]
HUVEC; n=6
  Effect on transendothelial LL37 transportation: clear-cut decreases of LL37 transcytosis

## Cc1ccc(C(=O)Nc2ccc(S(=O)(=O)O)c3cc(S(=O)(=O)O)cc(S(=O)(=O)O)c23)cc1NC(=O)c1cccc(NC(=O)Nc2cccc(C(=O)Nc3cc(C(=O)Nc4ccc(S(=O)(=O)O)c5cc(S(=O)(=O)O)cc(S(=O)(=O)O)c45)ccc3C)c2)c1 [suramin]
HUVEC; n=6
  Effect on transendothelial LL37 transportation: did not impact on transendothelial LL37 transportation

## MCP1: classical chemokine, CCR2 ligand (CCL2/MCP-1)
[1]
  Monocyte adhesion to P-selectin/ICAM-1 or P-selectin/VCAM-1: strongly enhanced monocyte adhesion
[2]
  ICAM-1 and VCAM-1 binding to classical monocytes: increased binding of ICAM-1 or VCAM-1
[3]
  Integrin activation on non-classical CD14^+CD16^++ monocytes: not on non-classical CD14^+CD16^++ monocytes

## C=C1[C@@H](C)[C@H]2[C@H](Cc3ccccc3)NC(=O)[C@]23OC(=O)/C=C/[C@H](O)CCC[C@@H](C)C/C=C/[C@H]3[C@@H]1O [cytochalasin B]
HUVEC; n=6
  Effect on transendothelial LL37 transportation: abrogated

## boc-PLPLP
HUVEC; n=6
  Effect on transendothelial LL37 transportation: did not impact on transendothelial LL37 transportation

## CCCCOc1ccc(C(=O)NN2C(=O)c3ccccc3NC2c2ccc(O)cc2)cc1 (stereo not shown) [quin-C7, reference compound]
[3]; quin-C7 1µM, U73122 100nM, classical monocytes, n=4
  Effect on LL37-induced integrin activation: fully abrogated integrin activation induced by LL37

## COc1cc2c(c(OC)c1OC)-c1ccc(OC)c(=O)cc1[C@@H](NC(C)=O)CC2 [colchicine]
HUVEC; n=6
  Effect on transendothelial LL37 transportation: abrogated

## LL37: human cathelicidin; linear peptide; FITC-labelled form used in transport experiment
neutrophils
  Apoptotic cell death in neutrophils: inhibit apoptotic cell death in neutrophils
[4]
  Apoptosis: promotes apoptosis in various T-cells, smooth muscle cells, and epithelial cells
[1]
  Monocyte adhesion to P-selectin/ICAM-1 or P-selectin/VCAM-1: strongly enhanced monocyte adhesion
FPR2
  Effect of serum on direct chemotactic activity: not affected by serum
P2X7 [5]
  Processing and release of IL-1 β: induced processing and release of the potent cytokine IL-1 β
[3]
  Integrin activation on non-classical CD14^+CD16^++ monocytes: not on non-classical CD14^+CD16^++ monocytes
[6]
  Effect on expression of endothelial adhesion molecules: did not impact on expression of endothelial adhesion molecules
P2X7 [7]
  Binding to P2X7: no interaction with LL37
HUVEC; 4 °C, n=6
  Transendothelial LL37 transportation at 4°C: abrogated at 4 °C
HUVEC; time course, antibody-stained surface-bound LL37
  Time until LL37 accumulation on HUVEC surface: ≥ 2 h
monocytes
  Production and release of IL8: induces the production and release of IL8 from monocytes
[8]
  Adhesion of non-classical monocytes, in vitro flow chamber: not of non-classical monocytes
DARC
  Interaction with DARC: could not detect an interaction between DARC and LL37

## CCCCCCCCCCCCCC(=O)O[C@@H]1[C@@H](C)[C@@]2(O)[C@@H](C=C(CO)C[C@]3(O)C(=O)C(C)=C[C@@H]23)[C@@H]2C(C)(C)[C@]12OC(C)=O [PMA, phorbol-12-myristate-13-acetate, reference compound]
[2]
  ICAM-1 and VCAM-1 binding to classical monocytes: increased binding of ICAM-1 or VCAM-1

## Cc1ccc2c(c1)C1(CCN(CCc3nc(-c4ccccc4)oc3C)CC1)OC(=O)N2 [RS504393, reference compound]
[1]; RS504393 1µM, P-selectin/ICAM-1 or P-selectin/VCAM-1, n=8
  Effect on MCP1-mediated monocyte adhesion: blocked

## CRAMP
Classical monocytes
  Accumulation of classical monocytes into peritoneum: rescued by local application of CRAMP
[2]
  ICAM-1 and VCAM-1 binding to classical monocytes: increased binding of ICAM-1 or VCAM-1; also recorded: enhances ICAM-1 and VCAM-1 binding to classical monocytes
[9]; neutropenic Darc^−/− mice, TNF 50ng, 4h, and CRAMP 1µg intrascrotal
  Transportation of CRAMP across endothelium in Darc^−/− mice: maintained in Darc^−/− mice
[9]; neutropenic WT mice, TNF 50ng and CRAMP 1µg intrascrotal
  Luminal CRAMP in WT mice: luminal CRAMP was detected 4h after intrascrotal CRAMP injection
non-classical monocytes
  Adhesion of non-classical monocytes, mouse cremaster: not of non-classical monocytes
[10]; Cramp^−/− mice, intrascrotal TNF with CRAMP 1µg vs TNF alone, n=5
  Adhesion of classical monocytes in Cramp^−/− mice: restored the defect in Cramp^−/− mice; also recorded: restores adhesion of classical monocytes
[10]; mouse cremaster muscle in vivo
  Adhesion of classical monocytes, overall statement, mouse cremaster: induce adhesion of classical monocytes
[10]; neutropenic Fpr1^−/− mice, TNF and CRAMP 1µg, n=6
  Adhesion of classical monocytes in Fpr1^−/− mice: resulted in increased adhesion in Fpr1^−/− mice
[10]; neutropenic Fpr2^−/− mice, TNF and CRAMP 1µg, n=6
  Adhesion of classical monocytes in Fpr2^−/− mice: this response was not observed in Fpr2^−/− mice

## O=C(Nc1ccc([N+](=O)[O-])cc1O)Nc1ccccc1Br [SB225002]
HUVEC; n=6
  Effect on transendothelial LL37 transportation: did not impact on transendothelial LL37 transportation
